Screening results (PubChem)
An excerpt weighted towards active compounds, which were near 2.6% of everything screened.
SIAE primary: human SIAE inhibitors, primary screen, biochemical, fluorescence polarization, FP-Rh probe, 1536-well HTS | AID 1053197, 2014 | hit rate 0.69% among 370,000 | SIAE FP-Rh probe binding | inhibition, % at 9.66 µM | Sialate O-acetylesterase (Homo sapiens), Q9HAT2;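 active = inhibition above a cutoff: mean of compounds within the control limits plus 3 SD of those, cut at about 17% in these data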
PRMT1 FP inh: PRMT1 methyltransferase inhibitors, primary screen, biochemical, fluorescence polarization; Protein arginine N-methyltransferase 1 (Homo sapiens), Q99873; recombinant PRMT1, activity-based probe fluorescence polarization; inhibition, % at 2.79 µM; hit rate 1.3% among 370,000;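 active = inhibition above about 21% made by adding two undisclosed values, limit read from the data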
HTRA1 inh: HTRA1 serine protease inhibitors, primary screen, biochemical, fluorescence polarization, HTS; Q92743; recombinant HTRA1, FP-rhodamine activity-based probe; inhibition, % at 5.96 µM; hit rate 0.5% among 340,000; in the data active = inhibition above about 36%
Target sequence (Q92743 whole entry, looked up): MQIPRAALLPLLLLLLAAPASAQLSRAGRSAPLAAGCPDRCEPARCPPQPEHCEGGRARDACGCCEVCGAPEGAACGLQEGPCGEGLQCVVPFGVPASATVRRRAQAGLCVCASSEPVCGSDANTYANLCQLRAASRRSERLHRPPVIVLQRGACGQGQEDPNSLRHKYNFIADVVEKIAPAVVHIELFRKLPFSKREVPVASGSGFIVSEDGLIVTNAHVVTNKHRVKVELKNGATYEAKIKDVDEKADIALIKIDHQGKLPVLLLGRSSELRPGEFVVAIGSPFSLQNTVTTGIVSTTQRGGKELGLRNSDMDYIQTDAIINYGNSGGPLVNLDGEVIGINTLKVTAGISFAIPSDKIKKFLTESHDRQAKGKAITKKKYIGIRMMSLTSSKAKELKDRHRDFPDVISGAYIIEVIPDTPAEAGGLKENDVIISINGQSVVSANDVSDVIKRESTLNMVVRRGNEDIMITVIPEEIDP
TCR CD3 inh: inhibitors of human TCR-CD3 interaction, primary screen, biochemical, fluorescence, TAMRA-labeled TCR probe; T-cell receptor (TCR); inhibition, % at 9.4 µM; hit rate 0.37% among 360,000; AID 651800, 2012; in the data active = inhibition above about 19%;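 note: recombinant mutant TCR 2C K166C tagged with TAMRA read by polarization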
ABHD4 inh: ABHD4 inhibitors, primary screen, biochemical, fluorescence polarization, mouse. inhibition, % at 8.92 µM. hit rate 0.54% among 370,000. purified mABHD4, FP-Rh probe fluorescence polarization;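 active = inhibition exceeding the mean over every tested compound plus 3 SD, cut at about 30% in these data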
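Test system: mABHD4 protein; Read-out basis: % inhibition; Incubation: 45 min + 60 min at 25 °C; Repeats: single replicate; Technique: fluorescence polarization with parallel and perpendicular emission, 525/598 nm; Compound: 8.92 µM, single dose; Benchmarks: full inhibition S159A mutant plus DMSO, zero as sample-well median.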
PRMT1 inh conf: PRMT1 methyltransferase inhibitors, confirmation, biochemical, fluorescence polarization, triplicate; shares compounds with PRMT1 FP inh; recombinant His-PRMT1, activity-based probe fluorescence polarization; inhibition, % at 2.79 µM; hit rate 42% among 3,300; AID 687036, 2013;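 active = mean inhibition across replicates above the hit cutoff derived for the earlier primary screen, cut at about 22% in these data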
Numbers stand for hits; – = inactive; · = not tested or not shown.

SMILES | SIAE primary | PRMT1 FP inh | HTRA1 inh | TCR CD3 inh | ABHD4 inh | PRMT1 inh conf
COC(=O)C1CCN(C(=O)c2ccc3nccnc3c2)CC1 | – | 26 | – | – | – | –
S=c1[nH]c(-c2ccccc2)cs1 | – | 30 | – | – | – | –
COC(=O)N/N=C/c1cn(Cc2ccc(F)cc2)c2ccccc12 | – | – | – | – | – | ·
COc1ccc(NC(=O)c2cccc(-c3ccc(O)cc3)c2)cn1 | – | 41 | – | – | – | –
O=c1ccc(-c2ccc(S(=O)(=O)Nc3ccc(F)cc3)o2)n[nH]1 | – | – | – | – | – | ·
O=C(CC1OCC2CCCN2C1=O)Nc1ccc([N+](=O)[O-])cc1 (stereo unspecified) | – | – | – | – | – | ·
COc1ccc(S(=O)(=O)N2CCN(C(=O)C3CCCO3)CC2)cc1 (stereo unspecified) | – | – | – | – | – | ·
COC(=O)c1c(N2C(=O)CC(Sc3ccccc3C(=O)O)C2=O)sc(C)c1C (stereo unspecified) | – | 64 | – | – | – | 51
CCN(CC)C(=O)[C@H]1C[C@H](CC(=O)NCCc2ccccn2)C(=O)N2CCc3c([nH]c4cc(-c5ccco5)ccc34)[C@]12C | – | – | – | – | – | ·
COc1ccc(OC)c(C2CC(=O)N3CN(c4cccc(Cl)c4C)CSC3=C2C#N)c1 (stereo unspecified) | – | 45.0 | – | – | – | 63.8
Cc1c(C(=O)NCc2ccc3c(c2)OCO3)sc2nc(-c3ccc(F)cc3)cn12 | – | 29 | – | – | – | –
N#CC1=C(N)NC(=S)C(C(N)=O)C1c1ccccc1F (stereo unspecified) | – | 63.9 | – | – | – | 34.0
CCc1nc2ccc(C(=O)N(C)CCCN(C)C)cn2c1N(CC)CCOC | – | – | · | – | – | ·
CCc1ccc(-c2cn(C3CCCCC3)c(=S)[nH]2)cc1 | – | 29.1 | – | – | – | –
CN(C)c1ccc(C=Nc2ccccc2)cc1 | – | – | – | – | – | ·
Cc1ccc2nc(-c3cccc(Br)c3)c(Cc3cccc(Cl)c3)n2c1 | – | – | · | – | – | ·
Cc1ccc2c(c1)c1c(n2CC(O)CN2C(=O)CNC2=O)C(=O)CCC1 (stereo unspecified) | – | 33 | – | – | – | –
CN(C(=O)CSc1ncnc2sc3c(c12)CCC3)C1CCS(=O)(=O)C1 (stereo unspecified) | – | – | – | – | – | ·
CCn1c(/C=C/N(C(C)=O)c2ccccc2)[n+](CC)c2ccc(Cl)cc21 | – | – | – | – | – | ·
COc1ccc(N2CCN(C(=O)C(=O)c3cc(OC)c(OC)c(OC)c3)CC2)cc1 | – | – | · | – | – | ·
Cc1ccccc1CSCC1Nc2ccc(C(=O)NCCc3ccccc3)cc2NC1=O (stereo unspecified) | – | 49 | – | – | – | 65
Cc1ccc(NC(=O)Cn2c(O)c(N=NS(=O)(=O)c3ccc(C)cc3)c3ccccc32)cc1 | – | 29 | – | – | – | 23
CCCCN1C(=O)CC(SC2CC(=O)N(CCCC)C2=O)C1=O (stereo unspecified) | – | 57.4 | – | – | – | –
O=C(O)CN1C(=O)S/C(=C\c2ccc3c(c2)OCO3)C1=O | – | 33 | – | – | – | –
Cc1ccc(S(=O)(=O)NCCC(=O)Nc2ccc(S(=O)(=O)NC(C)C)cc2)cc1 | – | – | – | – | – | ·
COc1ccc(CCN=C(C)c2cc(C)c(C)cc2O)cc1OC | – | – | – | – | – | ·
COc1cc(/C=C/C(=O)OCC(=O)N2CCCC2)ccc1OCC#N | – | – | – | – | – | ·
COc1ccc(NC(=O)C2c3ccccc3OCC(=O)N2Cc2ccc3c(c2)OCO3)cc1 (stereo unspecified) | – | – | · | – | – | ·
